Bioassay records from PubChem BioAssay.
H69AR growth 86K: growth inhibitors of human H69AR lung tumor cells; AID 598; hit rate 6% among 85,000; viability, % at 10 µM; H69AR lung tumor viability, ATP luminescence, 72 h; stronger effect = lower value;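 active = viability at or below 40%; inactive = viability above 40%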;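 note: multidrug resistant small cell line overexpressing MRP-1 efflux transporter; 100% = mean luminescence of untreated control wells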
PTEN del growth: growth suppressors of cells with PTEN tumor suppressor deletion. HCT116 PTEN-null viability, CellTiter-Glo, 60 h; stronger effect = lower value. viability, % at 10 µM. hit rate 1.2% among 140,000. AID 827;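 active = viability at or below a set limit, 4 SD under the median of all tested compounds, cut at about 3.7% in these data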;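 note: PTEN knockout HCT116 line with beta catenin targeted HCT116 as companion control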
HCT116 bCat-KO: beta-catenin-lacking colon tumor cell growth suppression; hit rate 1.5% among 140,000; HCT116 beta-catenin knockout viability, CellTiter-Glo, 60 h; stronger effect = lower value; viability, % at 10 µM;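 active = viability at or under a set limit, the compound median less 4 SD, cut at about 6% in these data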;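 note: 0% = Hyamine 1622 control at 20 µM and 100% = untreated cell control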
Fibroblast inh: blocks proliferation of human lung fibroblasts; LL 47 human lung fibroblast viability, ATP luminescence; stronger effect = lower value; viability, % at 10 µM; hit rate 1.1% among 85,000;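 active = viability at or below 50% in the single dose screen; inactive = viability above 50%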;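 note: compound exposure lasted 72 h before the ATP readout; 100% = median luminescence of untreated cell-only wells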
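test system = LL 47 human lung fibroblasts | amount = 1,150 fibroblasts seeded per well | medium = 15% FBS in IMEM | times = overnight cell rest, 72 h compound treatment at 37 °C | measured by = CellTiter-Glo luminescence measuring cellular ATP | read-out = viability percentage against median untreated-cell control | benchmarks = cell-only wells, no compound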
HUVEC prolif 384: inhibitors of human endothelial cell proliferation. hit rate 1.1% among 86,000. HUVEC proliferation, CellTiter-Glo luminescence, 72 h; stronger effect = lower value. viability, % at 10 µM (by protocol). AID 648;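 active = viability at or below 30%; inactive = viability above 30%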;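 note: 100% = median luminescence of DMSO-only cell control wells on each plate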
Active calls of the source: *; x = no result given. Only a selection was taken, and hits are over-represented in it overall.

SMILES	H69AR growth 86K	PTEN del growth	HCT116 bCat-KO	Fibroblast inh	HUVEC prolif 384
Oc1c(CN2CCCCC2)cc(Br)c2cccnc12	x	1.4*	1.7*	x	x
Cc1c(NC(=O)c2cc3nc(-c4ccc(Cl)cc4)cc(C(F)(F)F)n3n2)c(=O)n(-c2ccccc2)n1C	18.2*	73.4	69.3	112.0	94.5
CCOC(=O)C1=C(N)OC2=C(C(=O)CCC2)C1c1cccs1 (centres undefined)	96.8	96.1	99.1	93.5	106.2
CCOc1ccc(NC(=S)NN2CCN(C)CC2)cc1	x	106.1	112.2	x	x
CCN(CC)CCNC(=O)c1ccc(N2CCCCC2)c(NS(=O)(=O)c2ccc(C)cc2)c1	76.8	1.8*	1.8*	67.1	66.1
Cc1cc(NCCCN)nc(-c2ccccc2O)n1	21.4*	63.7	60.9	99.8	98.3
CCOC(=O)NC1(Nc2ccc(Cl)cn2)Oc2ccccc2O1	28.2*	87.3	87.7	96.1	78.9
Cc1c(C(=O)Nc2nc3ccccc3[nH]2)cccc1[N+](=O)[O-]	x	83.6	84.7	x	x
CCOC(=O)c1cc(C#N)c(SCc2ccc(C#N)cc2)nc1C	55.4	55.9	61.4	75.5	72.4
CC(C)COc1ccc2[nH]c3c(c2c1)CCCC3=O	92.6	82.4	83.4	92.0	19.5*
COc1ccc(NC(=O)CSc2ncnc3c2sc2ccccc23)c(OC)c1	x	2.2*	2.2*	x	x
COc1cc(C2C(C#N)=C(N)Oc3cc(O)ccc32)cc2c1OCO2 (centres undefined)	23.5*	62.2	67.2	89.5	41.9
O=C(CN(C1CC1)S(=O)(=O)c1ccc(S(=O)(=O)NC2CCCCC2)cc1)Nc1ccccc1	58.3	65.7	62.0	90.2	82.5
CC(C)OC(=O)/C(=C/c1cccnc1)NC(=O)c1ccccc1	x	84.8	93.1	x	x
CNC(=O)c1ccc(-c2sc3nc(N4CCOCC4)c4c(c3c2N)CCCC4)o1	20.5*	6.8	14.1	95.5	30.1
O=C(Nc1cccc(NC(=O)c2ccc(-c3ccc(Br)cc3)o2)c1)c1ccccc1	54.8	6.5	14.8	72.2	57.9
CC(C)(C)OC(=O)N[C@@H](Cc1ccccc1)c1nnc(SCC(=O)c2ccc(Cl)cc2)o1	47.0	79.2	80.6	29.4*	46.1
Cc1cccc(Nc2nc(-c3ccc4c(c3)OCCO4)cs2)c1	22.1*	80.4	74.2	114.1	73.2
CC(Oc1ccc(Cl)cc1)c1ccnn1S(=O)(=O)c1ccccc1 (centres undefined)	x	68.4	73.9	x	x
Cc1ccc2ccc(C(Nc3ccccn3)c3ccccc3)c(O)c2n1 (centres undefined)	27.7*	63.3	60.3	74.8	81.2
CCOc1ccc(-n2c(SCC(=O)Nc3cc(C)on3)nc3c([nH]c4ccccc43)c2=O)cc1	62.6	9.2	59.4	75.8	87.1
COCc1cc(CN2CCN(C)CC2)c(O)c2ncccc12	25.3*	80.7	69.4	86.7	90.1
CCOC(=O)CSC1=C(C#N)C(c2ccccc2OC)CC(=O)N1 (centres undefined)	24.9*	34.9	30.9	76.1	65.7
N#CC1=C2Nc3ccccc3N2C(=O)NC1(c1ccccc1)C(F)(F)F (centres undefined)	x	92.3	87.5	x	x
Cc1ccc(-c2nc3ccccc3[nH]2)cc1NC(=O)c1ccco1	x	85.9	95.0	106.9	96.5
SMILES	H69AR growth 86K	PTEN del growth	HCT116 bCat-KO	Fibroblast inh	HUVEC prolif 384
Cc1ccc(-c2cc(-c3ccccc3[N+](=O)[O-])[nH]n2)c(O)c1	x	65.0	56.8	x	x
Nc1nc(Nc2cccc3ccccc23)nc(C2CCCC2=O)n1 (centres undefined)	0.8*	60.5	77.0	91.3	14.8*
O=C(O)C(F)(F)S(=O)(=O)O	94.5	95.8	92.7	98.4	94.9
O=[N+]([O-])c1cc2c(cc1/C=N\NS(=O)(=O)c1ccccc1)OCO2	x	94.4	96.0	x	x
O=C(Oc1oc(-c2ccco2)nc1C=Nc1ccccc1)c1ccoc1	38.0*	95.7	97.7	86.7	72.1
CCOc1ccc(-c2cnc(SCC(N)=O)nc2N)cc1	103.4	87.7	86.9	100.7	92.4
CCOc1cc(C)c(Cl)cc1S(=O)(=O)n1cnc2ccccc21	38.5*	87.7	98.4	97.1	76.5
CC1(C)CC(N2CN(C3CCCCC3)CC2=O)CC(C)(C)N1	96.2	102.5	86.8	93.0	103.8
COc1ccc(C(N)=O)cc1N	x	103.7	94.5	x	x
COc1ccc(C(C(=O)NC2CCCC2)N(C(=O)c2snc(-c3ccc(F)cc3)c2N)c2ccc(OC)cc2)cc1 (centres undefined)	x	61.6	71.2	x	x
CC1CCCC(n2c(=S)[nH]c3ccccc3c2=O)C1C (centres undefined)	21.9*	77.8	83.9	90.0	71.7
